How the values were obtained:
[1] = Volume of distribution at steady state in mouse at 1 mg/kg, iv; type: ADME, organism-based; set-up: dose 1 mg/kg, route intravenous; conditions: in vivo, read-out: Vdss
In short: (§1)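 Mouse PK: iv dose 1 mg/kg given as a solution in 80% PEG/10% EtOH; po dose 5 mg/kg given as a suspension in MCT (0.5% methylcellulose/0.2% Tween 80).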

[2] = Half life in mouse at 1 mg/kg, iv; type: ADME, organism-based; set-up: dose 1 mg/kg, route intravenous; conditions: in vivo; in short: as §1
Mus musculus [3] = experiment: (§2) AUC in mouse at 5 mg/kg, po; type: ADME, organism-based, Plasma; set-up: dose 5 mg/kg, route oral; conditions: in vivo; in short: as §1
Mus musculus [4] = experiment: (§3) Oral bioavailability in mouse at 5 mg/kg; type: ADME, organism-based; conditions: in vivo; in short: as §1
[5] = Plasma protein binding in mouse; type: ADME, cell-free; conditions: read-out: PPB (converted)
[6] = Plasma protein binding in human; type: ADME, cell-free; conditions: read-out: PPB (converted)
PC-3 = experiment: Antiproliferative activity against human PC3 cells after 3 days by CellTiter-Glo luminescent cell viability assay; conditions: PC-3, 72 h
MCF7 = experiment: Antiproliferative activity against human MCF7 cells expressing neo/Her2 after 3 days by CellTiter-Glo luminescent cell viability assay; conditions: MCF7, 72 h
[7] = Plasma protein binding in rat; type: ADME, cell-free; conditions: read-out: PPB (converted)
[8] = as §2; type: ADME, organism-based, Plasma; set-up: dose 5 mg/kg, route oral; conditions: plasma; in short: as §1
[9] = as §3; type: ADME, organism-based; conditions: in vivo; in short: as §1
Mus musculus [10] = experiment: In vivo inhibition of mTORC2 in NCR nude mouse xenografted with human NCI-PC3 cells assessed as reduction in phosphorylated Akt level at 25 to 100 mg/kg, po administered as single dose relative to control; values are per cent of control; conditions: dose mg/kg 25-100
[11] = Clearance in mouse at 1 mg/kg, iv; type: ADME, organism-based; set-up: dose 1 mg/kg, route intravenous; conditions: in vivo; in short: as §1
Mus musculus [12] = experiment: In vivo inhibition of mTORC1 in NCR nude mouse xenografted with human NCI-PC3 cells assessed as reduction in phosphorylated S6RP level at 25 to 100 mg/kg, po administered as single dose relative to control; values are per cent of control; conditions: dose mg/kg 25-100
[13] = Selectivity ratio of Ki for human recombinant mTOR (1360-2549) over Ki for PI3Kalpha
[14] = target: Serine/threonine-protein kinase mTOR (Homo sapiens, UniProt P42345); experiment: Inhibition of human recombinant mTOR expressed in insect cells using 4E-BP1 substrate after 30 mins by fluorescence resonance energy transfer assay

Compound	Vd [1]	half-life [2]	fraction unbound [5]	fraction unbound [6]	IC50 (PC-3)	IC50 (MCF7)	fraction unbound [7]	other results
CCNC(=O)Nc1ccc(-c2nc(N3CCOC[C@@H]3C)c3c(n2)[C@](C)(CCOC)OC3)cc1					62 nM	130 nM		
C[C@H]1COCCN1c1nc(-c2ccc(NC(=O)NCCC#N)cc2)nc2c1COC2(C)C					120 nM	260 nM		
CCNC(=O)Nc1ccc(-c2nc(N3CCOCC3)c3c(n2)[C@@](C)(CC(C)(C)O)OC3)cc1					140 nM	170 nM		
C[C@H]1COCCN1c1nc(-c2ccc(NC(=O)Nc3cnn(C)c3)cc2)nc2c1COC2(C)C					52 nM	160 nM		
CCNC(=O)Nc1ccc(-c2nc(N3CCOC[C@@H]3C)c3c(n2)[C@@](C)(CC(C)(C)O)OC3)cc1	2.7 L/kg	78 min	0.15	0.34	130 nM	29 nM	0.12	AUC (Mus musculus [3]): 0.65 µM·h; F (Mus musculus [4]): 73%
CCNC(=O)Nc1ccc(-c2nc(N3CCOCC3)c3c(n2)[C@@](C)(CO)OC3)cc1					960 nM	1700 nM		
CCNC(=O)Nc1ccc(-c2nc(N3CCOC[C@@H]3C)c3c(n2)[C@@](C)(CCC#N)OC3)cc1					41 nM	100 nM		
CCNC(=O)Nc1ccc(-c2nc(N3CCOC[C@@H]3C)c3c(n2)[C@](C)(CC(C)(C)O)OC3)cc1	1.3 L/kg	66 min	0.09	0.18	18 nM	75 nM	0.22	AUC (Mus musculus [3]): 0.63 µM·h; F (Mus musculus [4]): 53%
C[C@H]1COCCN1c1nc(-c2ccc(Nc3cccc(=O)[nH]3)cc2)nc2c1COC2(C)C	1.9 L/kg	132 min	0.03	0.02	120 nM	120 nM	0.04	AUC [8]: 0.31 µM·h; bioavailability [9]: 7%; clearance [11]: 44 mL/min/kg
CCNC(=O)Nc1ccc(-c2nc(N3CCOCC3)c3sc(C(C)(C)O)cc3n2)cc1								Ratio Ki [13]: 20; Ki [14]: 3 nM
CCNC(=O)Nc1ccc(-c2nc(N3CCOC[C@@H]3C)c3c(n2)[C@@](C)(CCOC)OC3)cc1					284 nM	1200 nM		
CCNC(=O)Nc1ccc(-c2nc(N3CCOC[C@@H]3C)c3c(n2)[C@](C)(CCC#N)OC3)cc1					74 nM	193 nM		
C[C@H]1COCCN1c1nc(-c2ccc(NC(=O)NCCO)cc2)nc2c1COC2(C)C	1.5 L/kg	25.2 min	0.19	0.28	46 nM	66 nM	0.3	AUC [8]: 0.81 µM·h; bioavailability [9]: 22%; clearance [11]: 53 mL/min/kg
CCNC(=O)Nc1ccc(-c2nc(N3CCOC[C@@H]3C)c3c(n2)C(C)(C)OC3=O)cc1					60 nM	220 nM		

Continued, in another order:

Vd [1]	half-life [2]	fraction unbound [5]	fraction unbound [6]	IC50 (PC-3)	IC50 (MCF7)	fraction unbound [7]	Compound	other results
2 L/kg	46.2 min	0.11	0.27	17 nM	22 nM	0.26	CCNC(=O)Nc1ccc(-c2nc(N3C[C@H]4CC[C@@H](C3)O4)c3c(n2)[C@](C)(CCO)OC3)cc1	AUC (Mus musculus [3]): 0.78 µM·h; F (Mus musculus [4]): 50%
				160 nM	480 nM		C[C@H]1COCCN1c1nc(-c2ccc(NC(=O)NC3COC3)cc2)nc2c1COC2(C)C	
1.4 L/kg	24 min	0.05	0.14	78 nM	52 nM	0.08	CCNC(=O)Nc1ccc(-c2nc(N3CCOC[C@@H]3C)c3c(n2)C(C)(C)OC3)cc1	AUC [8]: 6.1 µM·h; bioavailability [9]: 140%; level, % of control (Mus musculus [10]): 15%; clearance [11]: 46 mL/min/kg; level, % of control (Mus musculus [12]): 15%
				210 nM	490 nM		CCNC(=O)Nc1ccc(-c2nc(N3CCOCC3)c3c(n2)[C@@](C)(CCO)OC3)cc1	
1.5 L/kg	19.8 min	0.06	0.13	15 nM	15 nM		CCNC(=O)Nc1ccc(-c2nc(N3CCOC[C@@H]3C)c3c(n2)[C@](C)(CCO)OC3)cc1	AUC (Mus musculus [3]): 0.59 µM·h; F (Mus musculus [4]): 110%; level, % of control (Mus musculus [10]): 15%; level, % of control (Mus musculus [12]): 15%
				100 nM	340 nM		CCNC(=O)Nc1ccc(-c2nc(N3CCOC[C@@H]3C)c3c(n2)[C@](C)(CC2CC2)OC3)cc1	
2.6 L/kg	34.2 min	0.22	0.41	220 nM	1100 nM	0.33	CCNC(=O)Nc1ccc(-c2nc(N3CCOC[C@@H]3C)c3c(n2)[C@](C)(CCN(C)C)OC3)cc1	AUC [8]: 0.14 µM·h; bioavailability [9]: 6%; clearance [11]: 76 mL/min/kg
0.57 L/kg	12.6 min	0.02	0.02	120 nM	310 nM	0.05	CCNC(=O)Nc1ccc(-c2nc(N3CCOCC3)c3c(n2)C(C)(C)OC3=O)cc1	AUC (Mus musculus [3]): 1.5 µM·h; bioavailability (Mus musculus [4]): 23%
1 L/kg	16.2 min	0.14	0.23	28 nM	27 nM	0.21	CCNC(=O)Nc1ccc(-c2nc(N3CCOCC3)c3c(n2)[C@](C)(CC(C)(C)O)OC3)cc1	AUC (Mus musculus [3]): 0.66 µM·h; F (Mus musculus [4]): 55%
				450 nM	530 nM		CCNC(=O)Nc1ccc(-c2nc(N3CCOC[C@@H]3C)c3c(n2)[C@@](C)(CO)OC3)cc1	
				31 nM	95 nM		CCNC(=O)Nc1ccc(-c2nc(N3CCOC[C@@H]3C)c3c(n2)[C@@](C)(CC2CC2)OC3)cc1	
				220 nM	280 nM		CCNC(=O)Nc1ccc(-c2nc(N3CCOCC3)c3c(n2)[C@](C)(CO)OC3)cc1	
				95 nM	192 nM		CCNC(=O)Nc1ccc(-c2nc(N3CCOC[C@@H]3C)c3c(n2)[C@](C)(CO)OC3)cc1	
2.4 L/kg	20.4 min	0.06	0.14	118 nM	510 nM	0.21	CCNC(=O)Nc1ccc(-c2nc(N3CCOC[C@@H]3C)c3c(n2)[C@@](C)(CCO)OC3)cc1	AUC (Mus musculus [3]): 0.43 µM·h; F (Mus musculus [4]): 65%
1.5 L/kg	42.6 min	0.17	0.22	16 nM	48 nM	0.24	CCNC(=O)Nc1ccc(-c2nc(N3CCOCC3)c3c(n2)[C@](C)(CCO)OC3)cc1	AUC (Mus musculus [3]): 0.96 µM·h; F (Mus musculus [4]): 56%
				66 nM	160 nM		CCNC(=O)Nc1ccc(-c2nc(N3C[C@H]4CC[C@@H](C3)O4)c3c(n2)[C@@](C)(CCO)OC3)cc1	
				330 nM	1900 nM		C[C@H]1COCCN1c1nc(-c2ccc(NC(=O)NC[C@@H](O)CO)cc2)nc2c1COC2(C)C	

Reference: ChEMBL document CHEMBL1773044, “Potent, selective, and orally bioavailable inhibitors of mammalian target of rapamycin (mTOR) kinase based on a quaternary substituted dihydrofuropyrimidine” (J Med Chem, 2011)
